Assay type in all cases: cell-based
In data set [1] the test system is Raji. In words: Inhibition of 12-O-tetradecanoylphorbol-13-acetate-induced EBV-early antigen activation in human Raji cells at 10 molar ratio relative to TPA. The settings on record: human gammaherpesvirus 4. On the set-up: scale not given: the % may be the effect or the level left. An outline of the steps:
(§1)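 Raji cells (virus nonproducer, 1×10^6/mL) were cultured 48 h at 37 °C in 1 mL medium with n-butyric acid (4 mmol), TPA inducer (32 pmol = 20 ng in DMSO) and compound in DMSO. Dose is the mol ratio to TPA. EA-positive cells on smears were found by indirect immunofluorescence using NPC patient serum. Triplicate assays; induction is given relative to the butyric acid + TPA control (100%).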

Data set [2] in a line: Cytotoxicity against human Raji cells assessed as cell viability at 1000 molar ratio by Trypan blue method. The settings on record: read-out: Activity. The essentials: (§2)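 Raji cells (1×10^6/mL) given n-butyric acid (4 mmol), TPA (32 pmol = 20 ng per mL, in DMSO) and test compound in DMSO, then held at 37 °C for 48 h. Dose is the mol ratio of compound to TPA. Viability of the treated cells was scored by Trypan Blue staining.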

A short description of data set [3]: Cytotoxicity against human Raji cells assessed as cell viability at 100 molar ratio by Trypan blue method. The settings on record: read-out: Activity. The essentials:
as §2

The subject of data set [4] is Raji. Description: Inhibition of 12-O-tetradecanoylphorbol-13-acetate-induced EBV-early antigen activation in human Raji cells at 1000 molar ratio relative to TPA. The settings on record: human gammaherpesvirus 4. On the set-up: scale not given: the % may be the effect or the level left. An outline of the steps:
as §1

Data set [5] concerns Raji. Description: Inhibition of 12-O-tetradecanoylphorbol-13-acetate-induced EBV-early antigen activation in human Raji cells at 100 molar ratio relative to TPA. Set-up: scale not given: the % may be the effect or the level left. The settings on record: human gammaherpesvirus 4. An outline of the steps:
as §1

In data set [6] the test system is Raji. In words: Inhibition of 12-O-tetradecanoylphorbol-13-acetate-induced EBV-early antigen activation in human Raji cells at 500 molar ratio relative to TPA. On the set-up: scale not given: the % may be the effect or the level left. The settings on record: human gammaherpesvirus 4. The essentials:
as §1

Data set [7] in a line: Cytotoxicity against human Raji cells assessed as cell viability at 500 molar ratio by Trypan blue method. The settings on record: read-out: Activity. The essentials:
as §2

Data set [8] can be described thus: Cytotoxicity against human Raji cells assessed as cell viability at 10 molar ratio by Trypan blue method. The settings on record: read-out: Activity. The essentials:
as §2

With `Oc1cc(O)c2c(c1)O[C@@H](c1ccc(O)c(O)c1)[C@H](O)C2` [(-)-CATECHIN], the Activity was 100% in the data set on Raji [1], 11.3% in the data set with Raji [4], 75.8% in the data set with Raji [5] and 41.3% in the data set on Raji [6]. The viability at 1000 molar ratio in data set [2] came to 70%. Moreover, the viability at 100 molar ratio in data set [3] was more than 80%. Besides, the viability at 500 molar ratio in data set [7] was more than 80%. For the same compound, in data set [8], the viability at 10 molar ratio is more than 80%.

Regarding `COc1cc(/C=C/C(=O)OC[C@H]2O[C@H](O[C@]3(COC(=O)/C=C/c4ccc(O)c(OC)c4)O[C@H](COC(=O)/C=C/c4ccc(O)cc4)[C@@H](O)[C@@H]3OC(=O)/C=C/c3ccc(O)cc3)[C@H](O)[C@@H](O)[C@@H]2O)ccc1O` [LAPATHOSIDE A], the Activity was 95% with Raji [1], 10% in the data set on Raji [4], 70.9% with Raji [5] and 37.2% in the data set on Raji [6]. Moreover, the viability at 1000 molar ratio in data set [2] was 70%. Further, the viability at 100 molar ratio in data set [3] is more than 80%. Further, the viability at 500 molar ratio in data set [7] was more than 80%. In data set [8], the viability at 10 molar ratio was more than 80%.

For the compound `COc1cc(/C=C/C(=O)OC[C@H]2O[C@H](O[C@]3(CO)O[C@H](COC(=O)/C=C/c4ccc(O)cc4)[C@@H](O)[C@@H]3OC(=O)/C=C/c3ccc(O)cc3)[C@H](O)[C@@H](O)[C@@H]2O)ccc1O` [LAPATHOSIDE C], the Activity with Raji [1] came to 100%; in the data set with Raji [4], 33.6%; in the data set on Raji [5], 83.5%; with Raji [6], 59%. The viability at 1000 molar ratio in data set [2] stood at 70%. Also, the viability at 100 molar ratio in data set [3] was more than 80%. Further, the viability at 500 molar ratio in data set [7] is more than 80%. In data set [8], the viability at 10 molar ratio was more than 80%.

Regarding `O=C(/C=C/c1ccc(O)cc1)OC[C@H]1O[C@@](COC(=O)/C=C/c2ccc(O)cc2)(O[C@H]2O[C@H](CO)[C@@H](O)[C@H](O)[C@H]2O)[C@@H](OC(=O)/C=C/c2ccc(O)cc2)[C@@H]1O` [HYDROPIPEROSIDE], the Activity amounted to 100% in the data set with Raji [1], 10.6% in the data set with Raji [4], 71.5% with Raji [5] and 39.6% with Raji [6]. Besides, in data set [2], the viability at 1000 molar ratio came to 70%. Besides, the viability at 100 molar ratio in data set [3] is more than 80%. Also, the viability at 500 molar ratio in data set [7] was more than 80%. Further, the viability at 10 molar ratio in data set [8] was more than 80%.

As to `O=C(/C=C/c1ccc(O)cc1)OC[C@H]1O[C@@](CO)(O[C@H]2O[C@H](CO)[C@@H](O)[C@H](O)[C@H]2O)[C@@H](OC(=O)/C=C/c2ccc(O)cc2)[C@@H]1O` [LAPATHOSIDE D], the Activity in the data set on Raji [1] came to 100%; in the data set with Raji [4], 10.5%; in the data set on Raji [5], 71.4%; with Raji [6], 38.3%. Further, the viability at 1000 molar ratio in data set [2] is 70%. Also, the viability at 100 molar ratio in data set [3] was more than 80%. In addition, the viability at 500 molar ratio in data set [7] was more than 80%. The viability at 10 molar ratio in data set [8] is more than 80%.

Take `CC[C@H](CC[C@@H](C)[C@H]1CC[C@H]2[C@@H]3CC=C4C[C@@H](O[C@@H]5O[C@H](CO)[C@@H](O)[C@H](O)[C@H]5O)CC[C@]4(C)[C@H]3CC[C@]12C)C(C)C` [SITOGLUSIDE]: the Activity in the data set on Raji [1] worked out at 100%; in the data set with Raji [4], 14.8%; with Raji [5] it was 73.9%; with Raji [6], 45.7%. In addition, the viability at 1000 molar ratio in data set [2] worked out at 60%. Also, in data set [3], the viability at 100 molar ratio was more than 80%. The viability at 500 molar ratio in data set [7] is more than 80%. Moreover, in data set [8], the viability at 10 molar ratio was more than 80%.

With `CC[C@H](CC[C@@H](C)[C@H]1CC[C@H]2[C@@H]3C(=O)C=C4C[C@@H](O)CC[C@]4(C)[C@H]3CC[C@]12C)C(C)C`, the Activity is 100% in the data set on Raji [1], 11.5% with Raji [4], 71.5% in the data set with Raji [5] and 42.8% in the data set on Raji [6]. In addition, the viability at 1000 molar ratio in data set [2] is 60%. Also, in data set [3], the viability at 100 molar ratio is more than 80%. Besides, the viability at 500 molar ratio in data set [7] was more than 80%. Further, the viability at 10 molar ratio in data set [8] was more than 80%.

For the compound `COc1cc(/C=C/C(=O)OC[C@H]2O[C@H](O[C@]3(COC(=O)/C=C/c4ccc(O)cc4)O[C@H](COC(=O)/C=C/c4ccc(O)cc4)[C@@H](O)[C@@H]3OC(=O)/C=C/c3ccc(O)cc3)[C@H](O)[C@@H](O)[C@@H]2O)ccc1O` [VANICOSIDE B], the Activity came to 100% in the data set with Raji [1], 11.8% with Raji [4], 70% in the data set with Raji [5] and 40.9% in the data set with Raji [6]. In addition, in data set [2], the viability at 1000 molar ratio was 70%. Besides, the viability at 100 molar ratio in data set [3] is more than 80%. The viability at 500 molar ratio in data set [7] was more than 80%. For the same compound, the viability at 10 molar ratio in data set [8] is more than 80%.

For `COC(=O)/C=C/c1ccc(O)cc1` [METHYL P-HYDROXYCINNAMATE], the Activity in the data set with Raji [1] turned out to be 100%; with Raji [4], 15.7%; in the data set with Raji [5], 77.5%; with Raji [6], 42.6%. Further, the viability at 1000 molar ratio in data set [2] was 70%. In addition, in data set [3], the viability at 100 molar ratio was more than 80%. In data set [7], the viability at 500 molar ratio was more than 80%. Further, the viability at 10 molar ratio in data set [8] is more than 80%.

As for `COc1cc(/C=C/C(=O)OC[C@H]2O[C@@](COC(=O)/C=C/c3ccc(O)c(OC)c3)(O[C@H]3O[C@H](COC(=O)/C=C/c4ccc(O)c(OC)c4)[C@@H](O)[C@H](O)[C@H]3O)[C@@H](OC(=O)/C=C/c3ccc(O)cc3)[C@@H]2O)ccc1O` [LAPATHOSIDE B], the Activity with Raji [1] came to 100%; with Raji [4], 26.8%; in the data set on Raji [5] it was 77.9%; with Raji [6] it was 51.6%. For the same compound, the viability at 1000 molar ratio in data set [2] is 60%. Also, the viability at 100 molar ratio in data set [3] is more than 80%. Further, in data set [7], the viability at 500 molar ratio is more than 80%. In data set [8], the viability at 10 molar ratio is more than 80%.

For the origin of these results see ChEMBL document CHEMBL1156360, “New phenylpropanoid esters of sucrose from Polygonum lapathifolium” (J Nat Prod, 2001).
